Source: PubChem
NR2E3 ag-1: agonists of human NR2E3 nuclear receptor | CHO-S Gal4-NCOR/VP16-NR2E3 two-hybrid, luciferase | inhibition of corepressor binding, % at 3.98 µM | hit rate 0.35% among 360,000 | AID 602229;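 active = inhibition above the mean of all tested compounds plus 3 SD, cut at about 70% in these data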;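 note: 0% = DMSO with NR2E3 transfected cells and 100% = cells lacking NR2E3 construct; higher means lower luciferase signal from less NR2E3 corepressor binding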
Target sequence (Q9Y5X4 whole entry, looked up, the tested form may be a part): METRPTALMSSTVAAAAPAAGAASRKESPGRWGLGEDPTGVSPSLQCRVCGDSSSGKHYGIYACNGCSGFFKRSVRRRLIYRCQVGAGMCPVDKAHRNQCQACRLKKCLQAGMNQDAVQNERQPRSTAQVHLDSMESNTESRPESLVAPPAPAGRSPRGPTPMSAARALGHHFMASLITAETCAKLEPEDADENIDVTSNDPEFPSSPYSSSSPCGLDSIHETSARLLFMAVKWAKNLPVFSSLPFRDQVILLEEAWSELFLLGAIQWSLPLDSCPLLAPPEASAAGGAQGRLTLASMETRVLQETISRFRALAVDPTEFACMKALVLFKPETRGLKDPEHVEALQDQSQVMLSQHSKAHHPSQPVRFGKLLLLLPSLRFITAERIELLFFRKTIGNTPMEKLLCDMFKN
NR2E3 ag-2: agonists of human nuclear receptor NR2E3; Q9Y5X4; GST-NR2E3/biotin-RetCOR TR-FRET, 1536-well; inhibition of corepressor binding, % at 4.78 µM; hit rate 0.12% among 320,000;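 active = percent inhibition above the cutoff of mean plus 3 SD of all tested compounds, set per screening campaign, cut at about 20% in these data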;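 note: 0% = DMSO wells and 100% = biotin wells as full block of FRET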
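Material: NR2E3–RetCOR corepressor complex / Amount: 1.35 nM GST-NR2E3 / Medium: Tris pH 7.5 / Compound: single nominal compound dose of 4.8 µM / Incubation: 5 h at 4 °C / Technique: TR-FRET, Eu(K)-anti-GST donor, streptavidin-D2 acceptor, ex 340, em 617/671 nm / Read-out basis: percent loss of FRET ratio relative to control wells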
SMARCA2 activ: activators of SMARCA2 function; MG213 cells, MMTV-luciferase reporter, dexamethasone, overnight; hit rate 1% among 370,000; activation, % at 9.1 µM; AID 652017; in the data active = activation above about 7.8%;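 note: 0% = vehicle wells and 100% = reference activator wells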
NR2F2 inh: NR2F2 (human) inhibition, primary screen; P24468; HEK293T NGFI-A luciferase reporter, luminescence; inhibition, % at 8.6 µM; hit rate 0.7% among 370,000; AID 686940;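 active = inhibition above a per-plate cutoff, mean inhibition of test wells between control levels plus 3 SD, cut at about 38% in these data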;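 note: cells cotransfected with COUP-TFII expression vector driving the NGFI-A reporter; 0% = median of COUP-TF2 test wells and 100% = reporter-only cells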
GalR3 antag: human GalR3 antagonism; AID 651719; inhibition, % at 3 µM; O60755; HEK293 GalR3-CNG cAMP membrane potential fluorescence; galR3 body fused to GalR1 C-terminus; hit rate 0.44% among 360,000;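 active = inhibition above the screen-wide average plus 3 SD, cut at about 13% in these data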;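 note: forskolin and galanin both at EC90 stimulate the cells; cAMP rise reported by CNG channel membrane potential dye signal; 0% = forskolin plus galanin with DMSO and 100% = forskolin alone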
Target sequence (O60755 1-299 limits assumed): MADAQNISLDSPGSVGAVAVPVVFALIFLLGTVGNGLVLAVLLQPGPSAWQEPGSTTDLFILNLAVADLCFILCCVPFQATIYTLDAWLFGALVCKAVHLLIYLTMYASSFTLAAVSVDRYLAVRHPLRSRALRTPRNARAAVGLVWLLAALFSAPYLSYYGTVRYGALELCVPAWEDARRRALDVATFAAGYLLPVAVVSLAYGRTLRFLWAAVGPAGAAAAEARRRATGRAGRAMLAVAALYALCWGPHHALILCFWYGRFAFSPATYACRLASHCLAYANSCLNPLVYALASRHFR
Numbers without * were called inactive; nt = no result shown. The list is not random: actives were taken first. Their share in the collection is about 2.2%.

SMILES | NR2E3 ag-1 | NR2E3 ag-2 | SMARCA2 activ | NR2F2 inh | GalR3 antag
O=C(NCc1cccs1)c1nc2c(nnn2Cc2ccccc2Cl)c(=O)[nH]1 | 52 | 3 | -9 | 65* | -8
O=C(OC1CCOC1=O)c1cc(Cl)ccc1[N+](=O)[O-] (centres undefined) | 0 | -1 | -3 | 2 | 6
CCn1nc(C(=O)OCC(=O)c2cc(C)n(Cc3cccs3)c2C)c2ccccc2c1=O | -35 | -3 | 4 | -28 | -5
CCOc1ccc2nc(SCC(=O)N(C)C)[nH]c2c1 | -107 | 3 | 7.9* | -30 | -2
O=C1/C(=C/c2cccnc2)CCC/C1=C\c1cccnc1 | nt | -2 | -12 | 91* | -3
O=C(CCN1C(=O)C2C3C=CC(C3)C2C1=O)Nc1ccccn1 (centres undefined) | -27 | 1 | 7.8* | -8 | -7
Cc1ccccc1Cn1cc(CN2[C@@H](Cc3ccccc3)COc3cc(Br)ccc3S2(=O)=O)nn1 | nt | nt | -4 | -11 | nt
Nn1cnnc1SCC(=O)Nc1ccc(C2CCCCC2)cc1 | -46 | 5 | -1 | -8 | -1
N#Cc1c(N)[nH]c(=S)c(C#N)c1-c1ccccc1 | -4 | 13 | -2 | 2 | 51*
O=C(C1CC1)n1ccc2ccc(-c3ccc4ccn(Cc5ccccc5)c4c3)cc21 | nt | nt | -2 | -3 | nt
Cc1ccc(S(=O)(=O)N2O[C@@H](c3ccccc3)C[C@H]2CON2C(C)(C)CCCC2(C)C)cc1 | nt | nt | nt | 15 | nt
COc1ccc(/C=C(\C#N)C(=O)OCC(=O)Nc2ccc(-c3nc4ccc(C)cc4s3)cc2)cc1 | -160 | 0 | 7.8* | -47 | -3
CN(CC(=O)Nc1ccccc1C(=O)NC1CC1)Cc1ccc(Cl)cc1 | 12 | 2 | 7.9* | -10 | -4
CCCC1CCC2(CC1)CCC2OC(=S)Nc1ccccc1 (centres undefined) | nt | nt | nt | -2 | nt
O=S1(=O)c2ccc(Br)cc2OC[C@@H](c2ccccc2)N1Cc1cn(CCC2OCCO2)nn1 | nt | nt | -5 | 5 | nt
C/C(=N\O)c1sc(-c2ccccc2)nc1C | -119 | nt | 7.9* | -56 | 4
O=C(NCCc1ccccc1)Nc1ccc2c(c1)OCO2 | -109 | 6 | 7.8* | -23 | -5
Cn1c(-c2ccc(F)cc2)cc2onc(-c3c(F)cccc3Cl)c2c1=O | nt | nt | 10* | -32 | -1
Cc1cc(C)n(-c2nc(NC(C)C)nc(NC(C)C)n2)n1 | 81* | 2 | -2 | 36 | -5
CNC(=O)c1ccc(CN(C)C(=O)/C=C/c2ccc(S(=O)(=O)N3CCCCCC3)cc2)cc1 | -8 | nt | -3 | 19 | -9
O=C(CSc1nnc(CCCN2C(=O)c3cccc4cccc(c34)C2=O)n1-c1ccccc1)N1CCCCC1 | 10 | 1 | 8.1* | 10 | 2
CN(C)c1cccc(-c2cnc(N3CCC(C(N)=O)CC3)nc2)c1 | nt | nt | nt | -3 | nt
O=C(c1cc(COc2c(F)cccc2F)on1)N1CCCCCC1 | -70 | 5 | 7.9* | -47 | -2
COC(=O)CCC/C=C1/SCC(NC(=O)c2ccccc2)C1=O (centres undefined) | -25 | 1 | -1 | 9 | 13*
CCOC(=O)[C@]12CCCC=C1N(Cc1ccc(OC)cc1)C(=O)[C@@H]2CC(=O)NCCCOC | nt | nt | -3 | 15 | nt
SMILES | NR2E3 ag-1 | NR2E3 ag-2 | SMARCA2 activ | NR2F2 inh | GalR3 antag
COc1ccc(N2CCN(C(CNC(=O)C(C)(C)C)c3cccnc3)CC2)cc1 (centres undefined) | 7 | 1 | 7.8* | 1 | -6
OC(c1ccccc1)(c1ccccc1)C1CCN(CCCOc2ccc(Br)cc2)CC1 | nt | nt | 2 | -2 | nt
C=CCCC(=O)N[C@H]1CC[C@@]23CCCN2C(=O)CCC[C@H]3[C@H]1CCC | nt | nt | nt | -22 | nt
CC(=O)N1N=C(c2cccc(NS(C)(=O)=O)c2)CC1c1cccs1 (centres undefined) | -13 | 4 | 7.9* | 11 | -4
COC(=O)c1nn(-c2ccc(-c3ccccc3)cc2)cc1O | 78* | 1 | -3 | -23 | -6
O=[N+]([O-])c1ccc(/C=C/c2ccncc2)cc1 | -10 | 3 | 7.9* | -18 | -8
CCOc1ccc(-n2c(SCC(=O)Nc3ccccc3-c3ccccc3)nnc2-c2ccncc2)cc1 | nt | nt | -2 | 7 | nt
O=C(COC(=O)c1ccc(Sc2ncn[nH]2)c([N+](=O)[O-])c1)Nc1ccc(Cl)c(Cl)c1 | nt | nt | 0 | -14 | nt
O=C(NCc1cccs1)c1cc(-c2ccccc2)nc2ccccc12 | -6 | 0 | -4 | -5 | -10
CCOCCCn1c(=NC(=O)c2ccco2)c(C(=O)OCC)cc2c(=O)n3cccc(C)c3nc21 | -15 | -1 | 7.8* | -30 | -4
FC(F)(F)c1cccc(NC(=S)Nc2ccc(Cl)c(Cl)c2)c1 | -3 | 2 | 0 | -5 | 4
C=CCNC(=O)CSc1nc2c(c(=O)[nH]1)CCCC2 | nt | nt | -5 | 7 | nt
Cc1ccc2nc(-c3ccc(NC(=O)COC(=O)c4ccc(Br)o4)cc3)sc2c1 | -132 | 0 | 9.3* | -74 | 5
Cc1ccc2nc(-c3ccc(NC(=O)COC(=O)c4ccc([N+](=O)[O-])o4)cc3)sc2c1 | -174 | -6 | 3 | -82 | -3
C=C1C(=O)c2sccc2C(c2ccc(OC)c(OC)c2)C1COC(C)=O (centres undefined) | 22 | nt | -13 | 89* | 28*
COC(=O)C[C@H]1CC[C@H]2[C@H](COc3ccc(NC(=O)Nc4ccccc4F)cc3C(=O)N2C)O1 | nt | nt | 7.9* | -20 | nt
COP(=O)(OC)C(Cc1ccccc1)NC(=O)CNC(=O)OCc1ccccc1 (centres undefined) | nt | nt | 1 | -19 | nt
CCCN1CCS(=O)(=O)N(Cc2cn(Cc3ccc(Cl)cc3)nn2)C(C(=O)OC)C1 (centres undefined) | nt | nt | -4 | -5 | nt
O=S(=O)(CC1NCc2ccccc21)NC1CCCC1 (centres undefined) | nt | nt | -6 | 6 | nt
NC(=S)N/N=C1\CC(n2nnnc2-c2ccccc2Cl)C2COC1O2 (centres undefined) | -10 | 4 | 7.8* | -8 | -2
COc1ccc(OC)c(Cc2nnc(CCC(=O)N3CCN(C4CCCC4)CC3)o2)c1 | -46 | 5 | 7.8* | 1 | -2
Cc1cc(/C=C\c2ccc3cc(N(C)C)ccc3[n+]2C)c(C)n1-c1ccccc1 | 100* | 5 | nt | nt | nt
COc1ccccc1CCC(=O)Nc1cccc(S(=O)(=O)N2CCCCCC2)c1 | -12 | 2 | -4 | 14 | 2
Cc1ccc(S(=O)(=O)/N=C2/C=C(Sc3ncn[nH]3)C(=O)c3ccccc32)cc1 | 106* | 7 | nt | nt | nt
CN(C)[C@H]1CCN(c2ccc3c(c2)O[C@H]2CCN(C2)S3(=O)=O)C1 | nt | nt | -3 | -18 | nt
